Source: ChEMBL document CHEMBL1149064, “Tyrosinase inhibitors from Anacardium occidentale fruits” (J Nat Prod, 1994)
Active and inactive are the calls of the source. No cut-off for these calls is given here.

Columns and labels:
[1] = target: T1, Tyrosinase (Agaricus bisporus) (UniProt O42713); assay: Inhibition of mushroom tyrosinase assessed as oxidation of L-DOPA at 0.8 mM
T1 sequence (whole entry): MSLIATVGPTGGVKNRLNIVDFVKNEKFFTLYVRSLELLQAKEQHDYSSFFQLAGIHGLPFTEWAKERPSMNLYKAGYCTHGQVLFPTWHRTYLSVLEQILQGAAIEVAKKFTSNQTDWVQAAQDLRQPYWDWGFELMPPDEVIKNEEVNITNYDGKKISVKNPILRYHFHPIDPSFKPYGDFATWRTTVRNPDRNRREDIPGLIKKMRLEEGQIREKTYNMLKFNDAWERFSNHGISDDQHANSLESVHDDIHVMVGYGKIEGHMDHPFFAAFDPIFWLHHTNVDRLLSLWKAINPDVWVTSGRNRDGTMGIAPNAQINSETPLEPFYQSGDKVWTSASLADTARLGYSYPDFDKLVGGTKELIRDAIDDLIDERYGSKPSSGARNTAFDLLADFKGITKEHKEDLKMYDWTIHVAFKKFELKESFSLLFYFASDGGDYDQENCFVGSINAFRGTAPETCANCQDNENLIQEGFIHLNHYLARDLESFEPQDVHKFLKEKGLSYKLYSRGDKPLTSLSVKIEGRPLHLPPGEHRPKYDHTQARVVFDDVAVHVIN

[2] = target: T1, Tyrosinase (Agaricus bisporus); assay: Inhibition of mushroom tyrosinase assessed as oxidation of L-DOPA
[3] = target: T1, Tyrosinase (Agaricus bisporus); assay: Inhibition of mushroom tyrosinase assessed as oxidation of L-DOPA by Lineweaver-Burke plot analysis
Procedure, shortened: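 Mushroom tyrosinase (138 units) added to L-DOPA (1 ml of 2.5 mM stock) plus sample (DMSO solution diluted 30-fold) in 0.1 M phosphate buffer pH 6.8, after 10 min at 25°. Initial linear rate of dopachrome formation read at 475 nm; double-reciprocal plot of 1/V (1/ΔA475 per min).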

[4] = target: T1, Tyrosinase (Agaricus bisporus); assay: Inhibition of mushroom tyrosinase assessed as oxidation of L-DOPA preincubated for 5 mins before L-DOPA addition
Procedure, shortened: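 Enzyme (138 units) and sample pre-incubated in 0.1 M phosphate buffer pH 6.8 for 5 min at 25°. Then 0.4 ml of 6.3 mM L-DOPA stock added and the reaction followed at 475 nm for 4 min. Controls: no inhibitor with or without pre-incubation, and inhibitor without pre-incubation.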

Compound	Activity [1]	inhibition [1] [%]	Activity [2]	ID50 [2] [mM]	Activity [3]	Activity [4]
CCCCCCCCCCCCCCCc1cccc(O)c1	inactive					
CCCCCCCCCCCCCCCc1cc(O)cc(O)c1		21	Dose-dependent effect			
CCCCCC/C=C\CCCCCCCc1cccc(O)c1C(=O)O		15	Dose-dependent effect	7.5		
CCC/C=C\C/C=C\CCCCCCCc1cc(O)c(C)c(O)c1		20				
CCC/C=C\C/C=C\CCCCCCCc1cccc(O)c1C(=O)O		15	Dose-dependent effect	6		
C=CC/C=C\C/C=C\CCCCCCCc1cc(O)cc(O)c1		88	Dose-dependent effect	0.04	Active	Active
C=CC/C=C\C/C=C\CCCCCCCc1cccc(O)c1C(=O)O (stereo in doubt; 5)		45	Dose-dependent effect	1.1	Active	Active
CCCCCC/C=C\CCCCCCCc1cc(O)c(C)c(O)c1		24				
C=CC/C=C\C/C=C\CCCCCCCc1cccc(O)c1C(=O)O (stereo in doubt; 8)		15	Dose-dependent effect	4.2		
OC[C@H]1O[C@@H](Oc2ccc(O)cc2)[C@H](O)[C@@H](O)[C@@H]1O				6.2		
Oc1cccc(O)c1		34		1.2		
C=CC/C=C\C/C=C\CCCCCCCc1cc(O)c(C)c(O)c1		16				
O=C(O)c1ccccc1O		23		3.9		
